Screens deposited in PubChem by Sanford-Burnham Center for Chemical Genomics.
Rows were chosen to be rich in hits. Some 3.9% of all compounds tested hit in one or more screens of this group.
tim23-1 inh – tim23-1 yeast growth inhibition | S. cerevisiae tim23-1 growth, BacTiter-Glo luminescence, 24 h | inhibition, % at 20 µM | 330,000 compounds, 1.3% hits | AID 463212;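 active means growth inhibition of the mutant yeast at or above 50%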;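 further: temperature-sensitive mutant grown at 25 °C; plate controls were DMSO-treated mutant yeast for no effect and medium wells lacking yeast for full effect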
UPR XBP1 act – activators of adaptive arm of unfolded protein response (XBP1). CHO-XBP1 luciferase reporter, IRE1-XBP1 UPR activation, luminescence; percent of tunicamycin response, DMSO as zero. activation, % at 20 µM. 330,000 compounds, 0.33% hits. AID 463104;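 active means versus positive control, 20 µM dose yields 30% or more activation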;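 further: 100% = tunicamycin at 10 µg/mL and 0% = DMSO only wells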
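Test system: CHO-XBP1 luciferase reporter cells | Buffer or medium: Serum-containing F12 medium, 10% FBS | Schedule: 6 h compound exposure at 37 °C, 5% CO2 | Detection: Steady-Glo luciferase glow luminescence, 10 min after reagent addition | Read-out basis: Activation, % of tunicamycin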
UPR CHOP act – activators of apoptotic arm of unfolded protein response (CHOP); 330,000 compounds, 0.34% hits; activation, % at 10 µM; CHO-CHOP luciferase reporter, UPR activation, luminescence; percent of tunicamycin response over DMSO baseline;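 active means at 10 µM dose, activation of 40% or more, normalized to positive control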;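 further: 100% = tunicamycin at 10 µg/mL and 0% = DMSO alone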
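Test system: CHO CHOP reporter cells. Input: 500 CHO-CHOP cells per well. Medium: F12 with 10% FBS. Technique: luciferase luminescence. Measure: percent activation relative to tunicamycin control. Dosing: 10 µM compound, 0.5% DMSO. Timing: 16-18 h cell attachment, then 6 h compound exposure, 37 °C.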
tim10-1 inh – tim10-1 yeast growth inhibition; 330,000 compounds, 2.2% hits; inhibition, % at 20 µM; S. cerevisiae tim10-1 ts strain growth, BacTiter-Glo, 24 h;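 active means inhibition of at least 40%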;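 further: mutant grown at 25 °C; 0% = DMSO wells with yeast and 100% = wells holding no yeast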
TIM10 inh – TIM10 yeast growth inhibition; 330,000 compounds, 1.4% hits; S. cerevisiae TIM10 strain growth, BacTiter-Glo luminescence, 24 h; AID 463195; inhibition, % at 10 µM;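 active means inhibition of 40% or more at the single tested concentration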;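 further: wild-type TIM10 isogenic control strain grown at permissive 25 °C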
tim10-1 confirm – tim10-1 yeast growth inhibition, confirmed. AID 463213. inhibition, % at 20 µM. shares compounds with tim10-1 inh. S. cerevisiae tim10-1 ts strain growth, BacTiter-Glo, 24 h. 7,400 compounds, 56% hits;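 active means inhibition of yeast growth at or above a set limit in either of two repeat tests at 20 µM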;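 further: tim10-1 mutant grown at permissive 25 °C to find synthetic lethal compounds; 0% = DMSO yeast wells and 100% = medium wells without yeast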
TIM10 conf – confirmation of TIM10 yeast growth inhibitors | shares compounds with TIM10 inh | S. cerevisiae tim10 strain growth, BacTiter-Glo luminescence, 24 h | inhibition, % at 10 µM | 4,600 compounds, 63% hits | AID 463215;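 active means inhibition of yeast growth at or above a set limit in either of two replicates at 10 µM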;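 further: this counterscreen used the strain with wild-type TIM10; 0% = yeast with DMSO and 100% = medium wells lacking yeast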
tim23-1 confirm – tim23-1 yeast growth inhibition, confirmed | shares compounds with tim23-1 inh | S. cerevisiae tim23-1 growth, BacTiter-Glo luminescence, 24 h | inhibition, % at 20 µM | 4,400 compounds, 83% hits | AID 463218;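 active means inhibition above about 39% in either of two replicate wells at 20 µM, limit read from the data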;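 further: temperature-sensitive tim23-1 mutant grown at 25 °C; 0% = DMSO wells with yeast and 100% = medium wells without yeast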
An asterisk follows results filed as active; . = no result shown.

SMILES	tim23-1 inh	UPR XBP1 act	UPR CHOP act	tim10-1 inh	TIM10 inh	tim10-1 confirm	TIM10 conf	tim23-1 confirm
Cn1ncc2c(O/N=C(\N)c3ccc(C(F)(F)F)cc3)ncnc21	79.3*	3.9	1.2	52.1*	74.3*	24.6	84.9*	52.2*
COc1cccc(/C=C2\SC(=S)N(CCCC(=O)N3CCCCC3CCO)C2=O)c1 (stereo not drawn)	52.5*	-6.0	1.5	49.6*	18.9	20.1	.	54.9*
COc1ccc(-c2oc3ccccc3c(=O)c2OC(C)=O)cc1	59.7*	5.4	3.3	42.2*	55.2*	33.6*	48.1*	59.1*
CCOC(=O)/C(=C/c1ccc(OC(=O)c2ccccc2)cc1)C(C)=O	88.8*	18.3	4.4	46.6*	76.8*	64.3*	-19.7	52.6*
Cc1cc(NC(=S)Nc2ccc(C)c(Cl)c2)n[nH]1	51.2*	1.9	4.0	46.5*	28.5	27.4	.	39.0*
O=C(Cc1c(F)cccc1Cl)c1ccc(O)cc1O	67.2*	0.2	-2.0	47.9*	56.5*	60.0*	57.8*	68.2*
C=CCNC(=O)/C(C#N)=C/c1c(C)nn(-c2ccc(Cl)cc2)c1Cl	56.0*	-0.2	-1.0	62.7*	57.5*	59.1*	63.4*	65.8*
COc1cc(CN2c3ccccc3C(=O)CS2(=O)=O)cc(OC)c1	43.4	-1.0	1.6	25.8	7.2	.	.	.
CN(Cc1ccc(F)cc1)C(=O)c1cc(COc2ccc(-n3cncn3)cc2)on1	59.4*	-1.0	1.7	52.6*	40.8*	37.5*	34.8*	43.2*
COc1cc(C(=S)N2CCOCC2)ccc1OC(=O)c1ccccc1[N+](=O)[O-]	25.8	-0.1	2.8	8.3	5.6	.	.	.
Cc1ccc(CSc2cc(C)[nH]c(=O)n2)cc1	-4.8	-1.9	-1.0	-0.5	1.6	.	.	.
COc1ccc(C(=O)c2coc3c2C(=O)C(=O)c2ccccc2-3)cc1	85.2*	6.7	6.7	94.5*	94.4*	92.9*	96.5*	92.7*
O=C(Nc1nc2ccc(S(=O)(=O)N3CCCC3)cc2s1)C1CCCCC1	4.8	5.2	0.0	31.6	9.3	.	.	.
Cc1ccc2c(c1)c(C1=c3ccccc3=NC1=O)c(O)n2C	52.1*	-10.7	28.2	50.1*	41.2*	33.3*	50.3*	64.3*
CC1CCCC(NS(=O)(=O)c2ccc3c(c2)OCCO3)C1C (stereo not drawn)	52.1*	-0.7	-0.5	57.0*	34.2	47.8*	.	58.9*
N/C(=N\OC(=O)c1ccc2c(c1)OCO2)c1cccc(Br)c1	78.2*	-2.7	2.8	67.9*	92.5*	48.2*	95.8*	87.8*
O=C(COC(=O)Cc1ccsc1)Nc1ccc(Cl)cn1	11.6	1.6	-0.6	11.8	7.4	.	.	.
CCc1nn(CC(=O)N2CCCCCC2)c(=O)c2cc3ccccc3n12	17.1	-2.4	-0.9	21.0	-2.6	.	.	.
CCOc1ccc2oc(C(=O)Nc3ccc(N4CCOCC4)cc3)c(C)c2c1	-14.0	-0.9	-0.8	3.4	10.3	.	.	.
Cn1cc([N+](=O)[O-])c(C(=O)Nc2sc3c(c2C#N)CCC3)n1	55.9*	-2.8	16.0	45.2*	30.6	34.2*	.	48.5*
Cc1cc(/C=N/n2cnnc2)c(C)n1-c1ccc(OCc2ccc(Cl)cc2)cc1	16.7	2.5	17.2	17.3	20.9	.	.	.
Oc1ccc(Nc2nc(-c3ccccc3)nc3ccccc23)cc1	60.9*	2.2	-0.6	59.0*	41.6*	45.7*	51.7*	59.4*
O=C(CC1Nc2ccccc2NC1=O)Nc1cc(Cl)cc(Cl)c1 (stereo not drawn)	64.5*	0.4	3.3	78.8*	40.9*	-1.9	-31.6	15.4
O=C(Nc1ncc(Cc2cccc(Cl)c2)s1)c1cccs1	66.6*	6.0	3.1	42.9*	66.6*	37.5*	-19.1	54.9*
COc1ccc(Nc2cc(=O)n(C3CCCCC3)c(=O)[nH]2)c(OC)c1	-7.8	-0.8	-0.8	4.3	-5.2	.	.	.
SMILES	tim23-1 inh	UPR XBP1 act	UPR CHOP act	tim10-1 inh	TIM10 inh	tim10-1 confirm	TIM10 conf	tim23-1 confirm
O=C(N/N=C/c1cc(Cl)ccc1O)c1ccccc1Br	65.5*	1.4	-1.0	41.7*	53.7*	11.8	32.5*	59.2*
Oc1c(Cl)cc(Cl)cc1/C=N/NC(=S)NC1CC2C=CC1C2 (stereo not drawn)	56.6*	7.8	1.2	48.0*	36.2	50.3*	.	71.5*
CC1CCc2nc(NC(=O)CN3CCN(c4ccc(F)cc4)CC3)sc2C1 (stereo not drawn)	55.2*	1.3	-2.4	50.8*	28.3	28.4	.	37.1
CCOc1cc(-c2nccc3cc(OC)c(OC)cc23)cc(OCC)c1OCC	29.0	5.0	1.6	16.0	21.1	.	.	.
COc1ccc(Cl)cc1C(=O)Nn1cnnc1	-8.4	-0.8	4.1	0.6	-3.3	.	.	.
CC(=O)c1cccc(NC(=O)c2ccco2)c1	3.5	5.7	1.4	-5.2	-2.9	.	.	.
COC(=O)[C@@H](CC(C)C)NS(=O)(=O)N(Cc1ccccc1)[C@@H](CC(C)C)C(=O)OC	32.0	-2.3	2.0	21.0	18.6	.	.	.
O=[N+]([O-])c1ccc(N2CCc3ccccc3C2)nc1	62.8*	0.5	17.7	66.3*	34.5	64.4*	.	9.9
COCCCNc1nc(-c2ccc(Cl)cc2)nc2ccccc12	58.8*	0.4	0.1	45.6*	27.2	33.7*	.	54.0*
CNC(=S)Nc1ccc(C23CC4CC(CC(C4)C2)C3)cc1	62.8*	0.7	3.8	61.8*	50.2*	47.8*	39.4*	78.8*
Cc1[nH][nH]c(=O)c1C(c1ccc(-c2ccc(F)cc2)o1)c1c(C)[nH][nH]c1=O	84.5*	0.6	4.8	50.9*	-43.2	13.1	.	60.5*
O=C(c1ccc2c(c1)OCCO2)C1CCN(S(=O)(=O)c2ccccc2F)CC1	52.8*	0.7	0.0	50.3*	42.3*	42.8*	29.8	48.5*
C=CCn1c(SCc2nc3sc4c(c3c(=O)[nH]2)CCCC4)nc2ccccc2c1=O	19.6	1.3	3.6	17.8	-1.6	.	.	.
CCN(CC)c1ccc(/C=N/NC(=O)c2nnn(-c3nonc3N)c2C(C)C)c(O)c1	61.9*	9.8	-0.9	71.6*	60.3*	16.2	66.2*	61.0*
